Source: ChEMBL document CHEMBL4043134, “Isolation and lipolytic activity of eurycomanone and its epoxy derivative from Eurycoma longifolia” (Bioorg Med Chem, 2017)
Calls of active or inactive are those of the source. The calls are words filed in the database; no cut-off is given here.

Tests used:
3T3-L1 [1] = experiment: Cytotoxicity against mouse 3T3L1 cells assessed as reduction in cell viability up to 100 uM after 6 to 48 hrs by CCK-8 assay; assay type: cell-based
[2] = biological target: Beta-3 adrenergic receptor (Mus musculus) (UniProt P25962); experiment: Activation of beta3 adrenergic receptor in mouse 3T3-L1 cells assessed as lipolytic activity by measuring increase in glycerol release at 25 uM administered 1 hr after beta3 adrenergic receptor inhibitor addition measured after 24 hrs in presence of 20 uM […] inhibitor propranolol; assay type: cell-based
Method in brief: (§1)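 Day-8 differentiated 3T3-L1 adipocytes were preincubated with the specified inhibitor for 1 h, then incubated with sample plus inhibitor for 24 h in phenol-red-free DMEM. Released glycerol in the medium was quantified with free glycerol reagent (37 °C, 5 min, A540) and expressed relative to control.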

Mus musculus [3] = experiment: Activation of PKA in mouse 3T3-L1 cells assessed as lipolytic activity by measuring increase in glycerol release at 25 uM administered 1 hr after PKA inhibitor addition measured after 24 hrs in presence of 20 uM PKA inhibitor H-89; assay type: cell-based; method in brief: as §1
3T3-L1 [4] = experiment: Antiobesity activity in mouse 3T3L1 cells assessed as reduction in accumulation of lipid droplets administered on day 4 post differentiation induction measured on day 9 by Oil Red O staining-based microscopic analysis; assay type: functional, cell-based
Mus musculus [5] = experiment: Activation of ERK in mouse 3T3-L1 cells assessed as lipolytic activity by measuring increase in glycerol release at 25 uM administered 1 hr after ERK inhibitor addition measured after 24 hrs in presence of 20 uM ERK inhibitor PD 98059; assay type: cell-based; method in brief: as §1
3T3-L1 [6] = experiment: Antiobesity activity in mouse 3T3L1 cells assessed as increase in glycerol release after 24 hrs; assay type: functional, cell-based; conditions: for EC50: 3T3-L1, 24 h
Method in brief: (§2)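 3T3-L1 preadipocytes were differentiated with IBMX (0.5 mM), DEX (0.25 μM) and insulin (5 μg/mL) from day 0, then insulin alone, then plain 10% FBS/DMEM. On day 8 they were exposed to sample (DMSO stock diluted in phenol-red-free DMEM) for 24 h. Medium was mixed with free glycerol reagent (37 °C, 5 min) and read at A540, relative to control. Mean ± SEM, n=6.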

Mus musculus [7] = organism: Mus musculus; experiment: Induction of PKA phosphorylation in mouse 3T3-L1 cells at 12.5 uM in presence of 20 uM H-89 by immunoblotting; assay type: cell-based
3T3-L1 [8] = experiment: Antiobesity activity in mouse 3T3L1 cells assessed as glycerol release at 1 uM after 24 hrs relative to control; assay type: functional; method in brief: as §2
3T3-L1 [9] = experiment: Antiobesity activity in mouse 3T3L1 cells assessed as reduction in accumulation of lipid droplets up to 100 uM administered on day 4 post differentiation induction measured on day 9 by Oil Red O staining-based microscopic analysis relative to control; assay type: functional, cell-based
3T3-L1 [10] = experiment: Antiobesity activity in mouse 3T3L1 cells assessed as increase in glycerol release up to 100 uM after 24 hrs relative to control; assay type: functional, cell-based
Method in brief: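 Mouse 3T3-L1 preadipocytes were differentiated from day 0 (one day post-confluence) in 10% FBS/DMEM with 0.5 mM IBMX, 0.25 μM DEX and 5 μg/mL insulin, then switched to insulin medium, then plain medium; used on day 8. Samples were dissolved in DMSO and diluted into phenol-red-free DMEM, applied for 24 h. Medium glycerol was measured with free glycerol reagent (37 °C, 5 min, A540) relative to control; 1 μM isoproterenol positive control; mean ± SEM, n=6, Dunnett's test.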

Sequence of Beta-3 adrenergic receptor (Mus musculus) (P25962 whole entry): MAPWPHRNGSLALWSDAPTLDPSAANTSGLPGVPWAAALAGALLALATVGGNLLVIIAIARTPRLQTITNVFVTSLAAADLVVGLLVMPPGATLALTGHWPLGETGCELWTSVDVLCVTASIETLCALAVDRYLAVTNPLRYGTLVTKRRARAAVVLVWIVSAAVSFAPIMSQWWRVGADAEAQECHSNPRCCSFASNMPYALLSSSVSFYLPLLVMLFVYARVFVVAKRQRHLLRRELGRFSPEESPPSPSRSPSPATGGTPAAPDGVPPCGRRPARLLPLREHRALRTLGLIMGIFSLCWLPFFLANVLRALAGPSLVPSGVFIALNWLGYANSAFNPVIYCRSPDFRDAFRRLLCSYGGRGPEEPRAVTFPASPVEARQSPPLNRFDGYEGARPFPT

Compound	Activity (3T3-L1 [1])	Activity [2]	Activity (Mus musculus [3])	Activity (3T3-L1 [4])	Activity (Mus musculus [5])	Activity (3T3-L1 [6])	EC50 (3T3-L1 [6])	Activity (Mus musculus [7])	Activity (3T3-L1 [8])	Activity (3T3-L1 [9])	Activity (3T3-L1 [10])
CC1=CC(=O)[C@@H](O)[C@]2(C)C3[C@]4(O)OC[C@@]35[C@@H](C[C@@H]12)OC(=O)[C@H](O)[C@@]5(O)[C@@]1(CO1)[C@H]4O (some centres undefined)	Non-Toxic	inactive	Active	Dose-dependent effect	inactive	Dose-dependent effect	8.6 µM	Active			
CC(C)NCC(O)c1ccc(O)c(O)c1 (centres undefined) [ISOPROTERENOL]									322%		
C=C1[C@@H](O)[C@@]2(O)OC[C@]34C2[C@@]2(C)[C@H](O)C(=O)C=C(C)[C@@H]2C[C@H]3OC(=O)[C@H](O)[C@@]14O (some centres undefined)	Non-Toxic	inactive	Active	Dose-dependent effect	inactive	Dose-dependent effect	14.6 µM	Active			
CC1=CC(=O)[C@@H](O)[C@]2(C)C3[C@]4(O)OC[C@@]35[C@@H](C[C@@H]12)OC(=O)[C@H](O)[C@@]5(O)[C@@](O)(CO)[C@H]4O (some centres undefined)										inactive	inactive
